Test results as given in ChEMBL document CHEMBL4765366, “Targeting fungal virulence factor by small molecules: Structure-based discovery of novel secreted aspartic protease 2 (SAP2) inhibitors” (Eur J Med Chem, 2020).
Active and inactive are the calls of the source. The calls are words filed in the database; no cut-off is given here.

How the values were obtained:
Candida albicans [1] = test: Inhibition of hyphal formation in azole resistant Candida albicans 0304103 at 128 ug/ml incubated for 3 hrs by microscopic imaging analysis; type: functional
Outline: (§1)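 Yeast cells (1.0 × 10^5 CFU/mL) were exposed to a range of compound concentrations, with fluconazole as the positive drug. Plates were incubated at 37°C for 3 h (C. albicans 0304103 and SC5314) or 7 h (C. tropicalis 10186). Hyphal growth was then observed and photographed by microscopy.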

Candida tropicalis [2] = test: Inhibition of hyphal formation in azole resistant Candida tropicalis 10186 at 64 ug/ml incubated for 7 hrs by microscopic imaging analysis; type: functional; outline: as §1
Candida albicans [3] = test: Inhibition of hyphal formation in azole resistant Candida albicans 0304103 at 4 to 32 ug/ml incubated for 3 hrs by microscopic imaging analysis; type: functional, organism-based; conditions: dose 4-32 µg/ml; outline: as §1
Candida tropicalis [4] = test: Inhibition of hyphal formation in azole resistant Candida tropicalis 10186 at 4 to 16 ug/ml incubated for 7 hrs by microscopic imaging analysis; type: functional, organism-based; conditions: dose 4-16 µg/ml; outline: as §1
Candida albicans [5] = test: Antibiofilm activity against azole resistant Candida albicans 0304103 assessed as inhibition of biofilm formation incubated for 24 hrs by XTT-dye based assay; type: functional, organism-based; conditions: dose 4-64 µg/ml
Outline: (§2)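 Cell suspensions (1.0 × 10^5 CFU/mL) were adhered for 90 min at 37°C, then rinsed three times with PBS. Compounds were added at a range of concentrations from 2 mg/mL DMSO stocks, with fluconazole as the positive control. Plates were cultured 24 h at 37°C, and biofilm was measured semi-quantitatively by XTT reduction.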

Candida albicans [6] = test: Downregulation of ECE2 in azole resistant Candida albicans 0304103 at 64 ug/ml by qRT-PCR analysis; type: functional; conditions: dose 64.0 µg/ml
Candida albicans [7] = test: Inhibition of recombinant Candida albicans SAP2 at 100 uM using Dabcyl-Arg-Lys-Pro-Ala-Leu-Phe-Phe-Arg-Leu-Glu (EDANS)-Arg-OH as substrate incubated for 30 mins followed by substrate addition and measured after 30 mins by spectrophotometry relative to control; conditions: time 60.0 min
Outline: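 FRET assay with purified expressed C. albicans SAP2 in 50 mM sodium citrate, 50 mM NaCl, pH 4.5. Compound (diluted in DMSO) was preincubated with enzyme 30 min before adding the Dabcyl/EDANS peptide substrate (18.75 μM solution in DMSO). Reaction ran 30 min at 30 °C, then fluorescence was read at ex 340, em 485 nm. Pepstatin A was the positive control.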

Candida albicans [8] = test: Antibiofilm activity against azole resistant Candida albicans 0304103 assessed as inhibition of biofilm formation at 0.5 ug/ml in presence of fluconazole incubated for 24 hrs by XTT-dye based assay; type: functional, organism-based; conditions: dose 0.5 µg/ml
Candida albicans [9] = test: Upregulation of TEC1 in azole resistant Candida albicans 0304103 at 64 ug/ml by qRT-PCR analysis; type: functional; conditions: dose 64.0 µg/ml
Candida albicans [10] = test: Antifungal activity against azole resistant Candida albicans 0304103 infected in ICR mouse assessed as reduction in fungal burden in kidney at 10 mg/kg, ip administered for 4 days; type: functional, organism-based; conditions: time 4.0 day
Outline: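 Female ICR mice (20–25 g) were immunosuppressed with cyclophosphamide, 100 mg/kg ip in saline. After 24 h they were infected iv with 0.2 mL of 1×10^5 CFU/mL cells. Starting 24 h after infection, mice (4 per group) received the drug ip once daily for four days; controls received saline or fluconazole 10 mg/kg. Kidneys were homogenized and plated on YPD at 30°C for log10 CFU.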

Candida albicans [11] = test: Downregulation of ALS3 in azole resistant Candida albicans 0304103 at 64 ug/ml by qRT-PCR analysis; type: functional; conditions: dose 64.0 µg/ml
Candida tropicalis [12] = test: Antibiofilm activity against azole resistant Candida tropicalis 10186 assessed as inhibition of biofilm formation at 64 ug/ml incubated for 24 hrs by XTT-dye based assay relative to control; type: functional; outline: as §2
Candida albicans [13] = test: Antibiofilm activity against azole resistant Candida albicans 0304103 assessed as inhibition of biofilm formation at 32 ug/ml in presence of fluconazole incubated for 24 hrs by XTT-dye based assay relative to control; type: functional
Candida tropicalis [14] = test: Antibiofilm activity against azole resistant Candida tropicalis 10186 assessed as inhibition of biofilm formation incubated for 24 hrs by XTT-dye based assay; type: functional, organism-based; conditions: dose 4-64 µg/ml; outline: as §2
[15] = Inhibition of recombinant Candida albicans SAP2 using Dabcyl-Arg-Lys-Pro-Ala-Leu-Phe-Phe-Arg-Leu-Glu (EDANS)-Arg-OH as substrate incubated for 30 mins followed by substrate addition and measured after 30 mins by spectrophotometry
Candida albicans [16] = test: Inhibition of hyphal formation in azole sensitive Candida albicans SC5314 at 128 ug/ml incubated for 3 hrs by microscopic imaging analysis; type: functional; outline: as §1
Candida albicans [17] = test: Upregulation of CPH1 in azole resistant Candida albicans 0304103 at 64 ug/ml by qRT-PCR analysis; type: functional; conditions: dose 64.0 µg/ml
Candida albicans [18] = test: Downregulation of SAP2 in azole resistant Candida albicans 0304103 at 64 ug/ml by qRT-PCR analysis; type: functional; conditions: dose 64.0 µg/ml
Candida albicans [19] = test: Downregulation of EFG1 in azole resistant Candida albicans 0304103 at 64 ug/ml by qRT-PCR analysis; type: functional; conditions: dose 64.0 µg/ml
Candida albicans [20] = test: Inhibition of hyphal formation in azole sensitive Candida albicans SC5314 at 4 to 32 ug/ml incubated for 3 hrs by microscopic imaging analysis; type: functional, organism-based; conditions: dose 4-32 µg/ml; outline: as §1

Q: With `Cc1ccc(CN2C(=O)/C(=C/c3ccc(OCC(=O)O)cc3OCC(=O)O)c3ccc(-c4ccc(C)cc4)cc32)cc1` as the compound, how does the inhibition at 128 µg/mL (Candida albicans [1]) read?
A: 100%

Q: What about the inhibition at 64 µg/mL (Candida tropicalis [2]) of the same compound?
A: 100%

Q: And the inhibition (Candida albicans [3])?
A: inactive

Q: What about the inhibition (Candida tropicalis [4]) of the same compound?
A: Active

Q: And the inhibition (Candida albicans [5])?
A: Dose-dependent effect

Q: And the Activity (Candida albicans [6])?
A: Active

Q: And the inhibition (Candida albicans [7])?
A: 100%

Q: What about the inhibition (Candida albicans [8]) of the same compound?
A: Active

Q: What about the Activity (Candida albicans [9]) of the same compound?
A: Active

Q: What about the Activity (Candida albicans [10]) of the same compound?
A: Active

Q: And the Activity (Candida albicans [11])?
A: Active

Q: And the inhibition at 64 µg/mL (Candida tropicalis [12])?
A: > 50%

Q: And the inhibition at 32 µg/mL (Candida albicans [13])?
A: 90%

Q: What about the inhibition (Candida tropicalis [14]) of the same compound?
A: Dose-dependent effect

Q: And the IC50 [15]?
A: 920 nM

Q: What about the inhibition at 128 µg/mL (Candida albicans [16]) of the same compound?
A: 100%

Q: And the Activity (Candida albicans [17])?
A: Active

Q: What about the Activity (Candida albicans [18]) of the same compound?
A: Active

Q: And the Activity (Candida albicans [19])?
A: Active

Q: And the inhibition (Candida albicans [20])?
A: inactive
